Measured values published in ChEMBL document CHEMBL1153878, “Hansch analysis of veratric acid derivatives as antimicrobial agents” (2009).
≈ marks a conversion by molar mass, not a printed value.

Legend:
Assay type in all cases: functional
Bacillus subtilis = test: Antibacterial activity against Bacillus subtilis MTCC 2423 by serial dilution method; design: -logMIC: unit not given here; conditions: for MIC: Bacillus subtilis, MTCC 2423, read-out: MIC
Summary of the method: (§1)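 Tube serial dilution in 1 ml sterile double strength nutrient broth I.P., test range […] per ml. Inoculum: […] of a saline suspension at 10⁵ cfu/ml from a fresh 24-h culture, grown in double strength nutrient broth at 37 ± 1 °C. […] Exact MIC refined by further dilution of the stock.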

Escherichia coli = test: Antibacterial activity against Escherichia coli MTCC 739 by serial dilution method; design: -logMIC: scale not given here; conditions: for MIC: Escherichia coli, MTCC 739, read-out: MIC; summary of the method: as §1
Staphylococcus aureus = test: Antibacterial activity against Staphylococcus aureus MTCC 1430 by serial dilution method; design: -logMIC: scale not given here; conditions: for MIC: Staphylococcus aureus, MTCC 1430, read-out: MIC; summary of the method: as §1
Candida albicans = test: Antifungal activity against Candida albicans MTCC 227 by serial dilution method; design: -logMIC: unit not given here; conditions: for MIC: Candida albicans, MTCC 227, read-out: MIC
Aspergillus niger = test: Antifungal activity against Aspergillus niger MTCC 2425 by serial dilution method; design: -logMIC: scale not given here; conditions: for MIC: Aspergillus niger, MTCC 2425, read-out: MIC

Row | SMILES | -logMIC (Bacillus subtilis) | MIC (Bacillus subtilis) | -logMIC (Escherichia coli) | MIC (Escherichia coli) | -logMIC (Staphylococcus aureus) | MIC (Staphylococcus aureus) | -logMIC (Candida albicans) | MIC (Candida albicans) | -logMIC (Aspergillus niger) | MIC (Aspergillus niger)
1 | COc1ccc(C(=O)OC(C)C)cc1OC | 1.2 | 14 µg/mL (≈ 62.4 µM) | 1.2 | 14 µg/mL (≈ 62.4 µM) | 1.01 | 22 µg/mL (≈ 98.1 µM) | 1.35 | 10 µg/mL (≈ 44.6 µM) | 1.25 | 12.5 µg/mL (≈ 55.7 µM)
2 | COc1ccc(C(=O)Nc2ccccc2)cc1OC | 1.25 | 14 µg/mL (≈ 54.4 µM) | 1.04 | 23 µg/mL (≈ 89.4 µM) | 1.05 | 23 µg/mL (≈ 89.4 µM) | 1.2 | 16 µg/mL (≈ 62.2 µM) | 1.29 | 13 µg/mL (≈ 50.5 µM)
3 | CCNC(=O)c1ccc(OC)c(OC)c1 | 1.21 | 13 µg/mL (≈ 62.1 µM) | 1.01 | 20 µg/mL (≈ 95.6 µM) | 0.95 | 23.5 µg/mL (≈ 112 µM) | 1.31 | 10 µg/mL (≈ 47.8 µM) | 1.26 | 11.5 µg/mL (≈ 55 µM)
4 | COc1ccc(C(N)=O)cc1OC | 1.09 | 15 µg/mL (≈ 82.8 µM) | 0.95 | 20 µg/mL (≈ 110 µM) | 0.9 | 23 µg/mL (≈ 127 µM) | 1.25 | 10 µg/mL (≈ 55.2 µM) | 1.2 | 11 µg/mL (≈ 60.7 µM)
5 | COc1ccc(C(=O)Oc2cccc3cccnc23)cc1OC | 1.53 | 9 µg/mL (≈ 29.1 µM) | 1.56 | 8.5 µg/mL (≈ 27.5 µM) | 1.45 | 11 µg/mL (≈ 35.6 µM) | 1.35 | 13.5 µg/mL (≈ 43.6 µM) | 1.34 | 14 µg/mL (≈ 45.3 µM)
6 | CCOC(=O)c1ccc(OC)c(OC)c1 | 1.12 | 16 µg/mL (≈ 76.1 µM) | 1.02 | 20 µg/mL (≈ 95.1 µM) | 0.98 | 22 µg/mL (≈ 105 µM) | 1.23 | 12 µg/mL (≈ 57.1 µM) | 1.23 | 12 µg/mL (≈ 57.1 µM)
7 | COc1ccc(C(=O)Oc2ccccc2)cc1OC | 1.27 | 14 µg/mL (≈ 54.2 µM) | 1.21 | 16 µg/mL (≈ 61.9 µM) | 1.15 | 18 µg/mL (≈ 69.7 µM) | 1.3 | 12.5 µg/mL (≈ 48.4 µM) | 1.34 | 11.5 µg/mL (≈ 44.5 µM)
8 | COc1ccc(C(=O)NCc2ccccc2)cc1OC | 1.32 | 13 µg/mL (≈ 47.9 µM) | 1.15 | 19 µg/mL (≈ 70 µM) | 1.15 | 19 µg/mL (≈ 70 µM) | 1.32 | 13 µg/mL (≈ 47.9 µM) | 1.36 | 12 µg/mL (≈ 44.2 µM)
9 | COc1ccc(C(=O)N(C)C)cc1OC | 1.21 | 13 µg/mL (≈ 62.1 µM) | 1.15 | 15 µg/mL (≈ 71.7 µM) | 1.08 | 17 µg/mL (≈ 81.2 µM) | 1.31 | 10 µg/mL (≈ 47.8 µM) | 1.31 | 10 µg/mL (≈ 47.8 µM)
10 | COc1ccc(C(=O)OC(C)(C)C)cc1OC | 1.2 | 15 µg/mL (≈ 63 µM) | 1.08 | 20 µg/mL (≈ 83.9 µM) | 1.08 | 20 µg/mL (≈ 83.9 µM) | 1.38 | 10 µg/mL (≈ 42 µM) | 1.3 | 12 µg/mL (≈ 50.4 µM)
11 | COc1ccc(NC(=O)c2ccc(OC)c(OC)c2)cc1 | 1.38 | 12 µg/mL (≈ 41.8 µM) | 1.18 | 19 µg/mL (≈ 66.1 µM) | 1.2 | 18 µg/mL (≈ 62.6 µM) | 1.36 | 12.5 µg/mL (≈ 43.5 µM) | 1.4 | 11.5 µg/mL (≈ 40 µM)
